≈ marks a conversion by molar mass, not a printed value.
Experiments:
P388 = experiment: Cytotoxicity against mouse P388; format: functional
Summary of the method: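 Murine P-388 leukemia cells were a gift from an academic laboratory; cytotoxicity reported as ED50 in µg/mL.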

HT-29 = experiment: Cytotoxicity against human HT-29; format: functional
Summary of the method: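 HT-29 human colon cells obtained from the American Type Culture Collection; cytotoxicity reported as ED50 in µg/mL.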

[1] = read-out: ED50 (the source's name)

SMILES | Activity (P388) | Activity (HT-29) | EC50 (P388; [1]) | EC50 (HT-29; [1])
C=C1CC[C@@H]2CCC3=C(C(=O)[C@@H](/C(C)=C/[C@@H](OC(C)=O)C1)[C@H]3O)C2(C)C | Not toxic | Not toxic | – | –
CC(C)[C@@H](C)[C@@]1(C)C[C@@H]1[C@@H](C)[C@H]1CC[C@@H]([C@@H]2C[C@H]3O[C@]34C[C@@H](O)CC[C@]4(C)C2=O)[C@]1(C)CCO | Not toxic | Not toxic | – | –
C=C1CC[C@@H]2CCC3=C(C(=O)[C@H](C3=O)/C(C)=C/[C@@H](OC(C)=O)C1)C2(C)C | Not toxic | Not toxic | – | –
C=C1CC[C@@H]2CC[C@H](O)[C@@](O)(C(=O)C/C(C)=C/[C@@H](O)C1)C2(C)C | Not toxic | Not toxic | – | –
C=C1CC[C@@H]2CCC3=C(C(=O)[C@H]([C@H]3O)[C@@]3(C)O[C@@H]3[C@@H](O)C1)C2(C)C | Not toxic | Not toxic | – | –
C=C1CC[C@@H]2CCC3=C(C2(C)C)[C@@](OC)(C/C(C)=C/[C@@H](O)C1)OC3=O | Not toxic | Not toxic | – | –
C=C1CC[C@@H]2CCC3=C([C@@H](C/C(C)=C/[C@@H](O)C1)OC3=O)C2(C)C [CESPITULARIN O] | – | Not toxic | 3.4 µg/mL (≈ 10.7 µM) | –
C=C1CC[C@@H]2CCC3=C(C(=O)[C@H](C3=O)/C(C)=C/[C@@H](O)C1)C2(C)C | Not toxic | Not toxic | – | –
C=C1CC[C@@H]2CC[C@H](OC(=O)C/C(C)=C/[C@@H](O)C1)C(=O)C2(C)C | Not toxic | Not toxic | – | –
C=C1CC[C@@H]2O[C@@]2(C)CC[C@@H]2/C(=C/C=C/C(C)C)C(=O)OC[C@@H]12 | Not toxic | Not toxic | – | –
CC(C)CCC[C@@H](C)[C@H]1CC[C@@H]([C@@H]2C[C@H]3O[C@]34C[C@@H](O)CC[C@]4(C)C2=O)[C@]1(C)CCO | Not toxic | – | – | 1 µg/mL (≈ 2.3 µM)
C=C1CC[C@@H]2CC[C@@H](O)[C@@](O)(C(=O)C/C(C)=C/[C@@H](O)C1)C2(C)C | Not toxic | Not toxic | – | –
